Article PMC8785363 (Leukemia, 2019)

Legend:
[1] = test system: Human serum protein; test: Human serum protein binding; assay type: in vitro ADME; conditions: 22 h incubation with the serum, mean ± SD, triplicate
[2] = test system: T cells from healthy donors; test: Toxicity toward T cells from healthy donors; assay type: cell-based, human; conditions: n=3
[3] = test system: B cells from healthy donors; test: Toxicity toward B cells from healthy donors; assay type: cell-based, human; conditions: n=3
[4] = test system: primary CLL cells; test: Induction of apoptosis / cell death in primary CLL cells; assay type: cell-based, human
[5] = Human serum protein binding; assay type: in vitro ADME; conditions: human
[6] = test system: FBS protein; test: FBS protein binding; assay type: in vitro ADME, bovine; conditions: 22 h incubation with the serum; mean ± SD, triplicate
[7] = FBS protein binding; assay type: in vitro ADME, bovine; conditions: bovine
[8] = test system: Bcl-2; test: Immunoblot of Bcl-2 protein level in CLL cells; assay type: cell-based, human; conditions: 24 h
[9] = test system: primary CLL cells; test: Protein synthesis by [3H]leucine incorporation in primary CLL cells; assay type: cell-based, human; conditions: primary CLL samples, 4 h after exposure
[10] = test system: Mcl-1; test: Immunoblot of Mcl-1 protein level in CLL cells; assay type: cell-based, human; conditions: 24 h
[11] = test system: Bcl-XL; test: Immunoblot of Bcl-XL protein level in CLL cells; assay type: cell-based, human
Summary of the method: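 Primary CLL cells from patients (informed consent) exposed to test compound, then immunoblotted for Bcl-XL alongside Mcl-1, Bcl-2 and PARP. Cleaved PARP served as the apoptosis marker. Three CLL patient samples were run, and one representative blot is shown.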

[12] = test system: primary CLL cells; test: Mitochondrial outer membrane permeabilization; assay type: cell-based, human; conditions: read-out: IC50 for MOMP induction; 24 h, DiOC6(3) staining; mean ± SD in 15 CLL samples
[13] = human serum and fetal bovine serum; cited from earlier work

In the case of `CC(/C=C/C(C)=C/[C@@H]1Cc2nc(cs2)CC[C@@H](N)CC(=O)O[C@@H](C)C/C(C)=C/C=C\C(=O)O1)=C\CN(C)C` [Compound 3, des-methyl PatA], the “Human serum protein binding (%) Fraction Bound” value [1] is reported as 86.7 ± 4.7%, the “Human serum protein binding (%) Recovery” value [1] is reported as 54.0 ± 2.6% and the “toxicity to normal T cells compared with CLL cells / PatA” value [2] is reported as “significantly lower toxicity”. The “toxicity to normal B cells compared with CLL cells / PatA” value [3] was “significantly lower toxicity”.
`CC(/C=C/C(C)=C/[C@@H]1Cc2nc(cs2)[C@@H](C)C[C@@H](N)CC(=O)O[C@@H](C)C/C(C)=C/C=C\C(=O)O1)=C\CN(C)C` [PatA (1), Pateamine A, reference compound] showed an IC50 ([4]; Homo sapiens, CLL cell, 24 h, read-out: IC50, μM 10% FBS) of 0.13 ± 0.08 µM, an IC50 ([4]; Homo sapiens, CLL cell, 24 h, read-out: IC50, μM 10% Plasma) of 0.12 ± 0.09 µM and a recovery at 22 h [5] of 80.4 ± 12.8%. The fraction unbound at 22 h ([5]; serum) was 0.026, the “FBS protein binding (%) Recovery” value [6] was 86.3 ± 4.3% and the recovery at 22 h ([7]; FBS protein binding (%) Recovery, 22 h incubation with the serum, mean ± SD, triplicate) was 86.2%. For the same compound, the fraction unbound at 22 h ([7]; serum) was 0.013.
For `CC(/C=C/C(C)=C/[C@@H]1Cc2nc(cs2)CCCCC(=O)O[C@@H](C)C/C(C)=C/C=C\C(=O)O1)=C\CN(C)C` [DMDA PatA (2), des-methyl, des-amino PatA], the “times less potent than PatA” value ([4]; CLL cells in media with 10% autologous patient plasma) was “about 30 times”, the IC50 ([4]; read-out: IC50 in one sample with 19% del11q, single CLL sample with 19% del11q) was 4.32 µM and the “Human serum protein binding (%) Fraction Bound” value [1] was 99.6 ± 0.1%. For the same compound, the “Human serum protein binding (%) Recovery” value [1] was 38.1 ± 7.5%, the “Human serum protein binding (%) Fraction Bound” value ([1]; listed as DMDAPatA) was 99.7% and the “Human serum protein binding (%) Recovery” value ([1]; listed as DMDAPatA) was 31.4%. For the same compound, the “effect on Bcl-2 expression” value [8] was “without affecting the expression”, the “inhibition of protein synthesis ([3H]leucine incorporation)” value [9] was “inhibited protein synthesis” and the “effect on Mcl-1 protein level” value [10] was “reduced levels”. The “effect on Bcl-XL expression” value [11] was “without affecting the expression”, the IC50 [12] was 4.92 ± 1.4 µM and the “FBS protein binding (%) Fraction Bound” value [6] was 99.1 ± 0.1%. The “FBS protein binding (%) Recovery” value [6] was 78.3 ± 2.7% and the “stability in human serum compared with fetal bovine serum” value [13] was “similar”.
